Test results taken from ChEMBL document CHEMBL4219021, “Discovery of a Small-Molecule Degrader of Bromodomain and Extra-Terminal (BET) Proteins with Picomolar Cellular Potencies and Capable of Achieving Tumor Regression” (J Med Chem, 2018).
pIC50, pKi: −log10 of the molar value. Active and inactive are the calls of the source. The calls are words filed in the database; no cut-off is given here.

What was measured:
[1] = target: T1, Bromodomain-containing protein 2 (Homo sapiens, UniProt P25440); assay: Inhibition of FAM-labeled ZBA248 binding to recombinant N-terminal His6-tagged BRD2 bromodomain 1 (72 to 205 residues) (unknown origin) expressed in Escherichia coli Rosetta2 DE3 after 30 mins by fluorescence polarization assay
[2] = target: T2, Protein cereblon/Bromodomain-containing protein 2/Cullin-4A (Homo sapiens) (UniProt P25440+Q96SW2+Q13619); assay: Induction of cereblon/cullin 4A-mediated BRD2 degradation in human RS4:11 cells at 30 to 1000 nM after 24 hrs by Western blot method; type: cell-based
Summary of the method: (§1)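 RS4;11 cells (2 × 10⁶/well) treated for 24 h at the indicated concentrations. Lysed in RIPA with protease inhibitors and immunoblotted for BRD2, BRD3, BRD4, c-Myc and PARP, with GAPDH as loading control.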

MOLM-13 [3] = assay: Induction of apoptosis in human MOLM13 cells at 30 to 300 nM after 24 hrs by Annexin-V/propidium iodide staining based flow cytometry; type: functional, cell-based
Summary of the method: (§2)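 RS4;11 or MOLM-13 cells treated with compound for 24 h, then analyzed by flow cytometry. Cell cycle read by propidium iodide staining and apoptosis by annexin V/propidium iodide staining.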

[4] = target: T2, Protein cereblon/Bromodomain-containing protein 2/Cullin-4A (Homo sapiens); assay: Induction of cereblon/cullin 4A-mediated BRD2 degradation in human RS4:11 cells at 100 to 300 nM after 3 hrs by Western blot method; type: cell-based
Summary of the method: (§3)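 RS4;11 cells (2 × 10⁶/well) treated for 3 h at the indicated concentrations. Lysed in RIPA with protease inhibitors and immunoblotted for BRD2, BRD3 and BRD4 with specific antibodies.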

[5] = target: T3, Protein cereblon/Bromodomain-containing protein 4/Cullin-4A (Homo sapiens) (UniProt O60885+Q96SW2+Q13619); assay: Induction of cereblon/cullin 4A-mediated BRD4 degradation in human RS4:11 cells at 30 to 1000 nM after 24 hrs by Western blot method; type: cell-based
Summary of the method: (§4)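 Western blot of RS4;11 cells (2 × 10⁶ cells/well) in RPMI 1640 with 10% FBS, 37 °C, 5% CO₂, used within three months of thawing. Compound exposure was 3 h or 24 h at the indicated concentrations. Cells were lysed in RIPA with protease inhibitors, and BRD2, BRD3 and BRD4 were detected with specific antibodies, with GAPDH as loading control.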

[6] = target: T4, Bromodomain-containing protein 4 (Homo sapiens, UniProt O60885); assay: Inhibition of FAM-labeled ZBA248 binding to recombinant N-terminal His6-tagged BRD4 bromodomain 1 (44 to 168 residues) (unknown origin) expressed in Escherichia coli Rosetta2 DE3 after 30 mins by fluorescence polarization assay
[7] = target: T5, Bromodomain-containing protein 3 (Homo sapiens, UniProt Q15059); assay: Inhibition of FAM-labeled ZBA248 binding to recombinant N-terminal His6-tagged BRD3 bromodomain 1 (24 to 144 residues) (unknown origin) expressed in Escherichia coli Rosetta2 DE3 after 30 mins by fluorescence polarization assay
MOLM-13 [8] = assay: Cytotoxicity against human MOLM13 cells assessed as cell growth inhibition after 4 days by WST-8 assay; type: functional, cell-based; conditions: MOLM-13, 96 h
RS4-11 [9] = assay: Induction of cell cycle arrest in human RS4:11 cells after 24 hrs by propidium iodide staining based flow cytometry; type: functional; summary of the method: as §2
MOLM-13 [10] = assay: Induction of cell cycle arrest in human MOLM13 cells after 24 hrs by propidium iodide staining based flow cytometry; type: functional; summary of the method: as §2
[11] = target: T3, Protein cereblon/Bromodomain-containing protein 4/Cullin-4A (Homo sapiens); assay: Induction of cereblon/cullin 4A-mediated BRD4 degradation in human RS4:11 cells at 100 to 300 nM after 3 hrs by Western blot method; type: cell-based; summary of the method: as §4
[12] = target: T4, Bromodomain-containing protein 4; assay: Inhibition of FAM-labeled ZBA248 binding to recombinant N-terminal His6-tagged BRD4 bromodomain 2 (333 to 460 residues) (unknown origin) expressed in Escherichia coli Rosetta2 DE3 after 30 mins by fluorescence polarization assay
RS4-11 [13] = assay: Induction of apoptosis in human RS4:11 cells at 30 to 300 nM after 24 hrs by Annexin-V/propidium iodide staining based flow cytometry; type: functional, cell-based; summary of the method: as §2
[14] = target: T5, Bromodomain-containing protein 3; assay: Inhibition of FAM-labeled ZBA248 binding to recombinant N-terminal His6-tagged BRD3 bromodomain 2 (306 to 417residues) (unknown origin) expressed in Escherichia coli Rosetta2 DE3 after 30 mins by fluorescence polarization assay
[15] = target: T6, Protein cereblon/Bromodomain-containing protein 3/Cullin-4A (Homo sapiens) (UniProt Q15059+Q96SW2+Q13619); assay: Induction of cereblon/cullin 4A-mediated BRD3 degradation in human RS4:11 cells at 100 to 300 nM after 3 hrs by Western blot method; type: cell-based; summary of the method: as §3
Homo sapiens = species on record: Homo sapiens; assay: Induction of cereblon/cullin 4A-mediated BET degradation in human RS4:11 cells assessed as downregulation of c-myc protein level at 300 to 1000 nM after 24 hrs by Western blot method; type: cell-based; summary of the method: as §1
RS4-11 [16] = assay: Cytotoxicity against human RS4:11 cells assessed as cell growth inhibition after 4 days by WST-8 assay; type: functional, cell-based; conditions: RS4-11, 96 h
[17] = target: T1, Bromodomain-containing protein 2; assay: Inhibition of FAM-labeled ZBA248 binding to recombinant N-terminal His6-tagged BRD2 bromodomain 2 (349 to 460 residues) (unknown origin) expressed in Escherichia coli Rosetta2 DE3 after 30 mins by fluorescence polarization assay
[18] = target: T6, Protein cereblon/Bromodomain-containing protein 3/Cullin-4A (Homo sapiens); assay: Induction of cereblon/cullin 4A-mediated BRD3 degradation in human RS4:11 cells at 30 to 1000 nM after 24 hrs by Western blot method; type: cell-based; summary of the method: as §4

T1 sequence (P25440 whole entry, the tested form may be a part): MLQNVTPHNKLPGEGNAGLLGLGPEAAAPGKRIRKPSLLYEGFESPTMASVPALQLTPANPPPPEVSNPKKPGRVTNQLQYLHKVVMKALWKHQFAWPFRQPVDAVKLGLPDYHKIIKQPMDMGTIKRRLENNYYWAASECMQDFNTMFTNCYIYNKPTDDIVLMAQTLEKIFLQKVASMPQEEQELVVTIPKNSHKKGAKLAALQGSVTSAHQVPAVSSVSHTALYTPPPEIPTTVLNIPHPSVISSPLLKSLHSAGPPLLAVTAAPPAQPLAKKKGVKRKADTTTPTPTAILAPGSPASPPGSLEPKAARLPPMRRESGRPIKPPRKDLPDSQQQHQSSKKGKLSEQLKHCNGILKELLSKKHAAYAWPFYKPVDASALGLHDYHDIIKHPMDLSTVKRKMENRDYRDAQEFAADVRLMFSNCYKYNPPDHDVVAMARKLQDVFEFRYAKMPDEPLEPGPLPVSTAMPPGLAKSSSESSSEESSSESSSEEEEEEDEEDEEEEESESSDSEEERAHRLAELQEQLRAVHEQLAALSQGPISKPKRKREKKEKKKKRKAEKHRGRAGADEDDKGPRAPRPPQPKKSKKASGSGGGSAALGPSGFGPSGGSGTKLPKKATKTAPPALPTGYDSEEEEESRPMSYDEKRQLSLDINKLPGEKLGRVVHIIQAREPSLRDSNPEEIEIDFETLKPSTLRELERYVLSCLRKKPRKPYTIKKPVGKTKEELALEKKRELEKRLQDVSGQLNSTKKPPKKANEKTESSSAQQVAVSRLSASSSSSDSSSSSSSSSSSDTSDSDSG
T5 sequence (Q15059 whole entry, the tested form may be a part): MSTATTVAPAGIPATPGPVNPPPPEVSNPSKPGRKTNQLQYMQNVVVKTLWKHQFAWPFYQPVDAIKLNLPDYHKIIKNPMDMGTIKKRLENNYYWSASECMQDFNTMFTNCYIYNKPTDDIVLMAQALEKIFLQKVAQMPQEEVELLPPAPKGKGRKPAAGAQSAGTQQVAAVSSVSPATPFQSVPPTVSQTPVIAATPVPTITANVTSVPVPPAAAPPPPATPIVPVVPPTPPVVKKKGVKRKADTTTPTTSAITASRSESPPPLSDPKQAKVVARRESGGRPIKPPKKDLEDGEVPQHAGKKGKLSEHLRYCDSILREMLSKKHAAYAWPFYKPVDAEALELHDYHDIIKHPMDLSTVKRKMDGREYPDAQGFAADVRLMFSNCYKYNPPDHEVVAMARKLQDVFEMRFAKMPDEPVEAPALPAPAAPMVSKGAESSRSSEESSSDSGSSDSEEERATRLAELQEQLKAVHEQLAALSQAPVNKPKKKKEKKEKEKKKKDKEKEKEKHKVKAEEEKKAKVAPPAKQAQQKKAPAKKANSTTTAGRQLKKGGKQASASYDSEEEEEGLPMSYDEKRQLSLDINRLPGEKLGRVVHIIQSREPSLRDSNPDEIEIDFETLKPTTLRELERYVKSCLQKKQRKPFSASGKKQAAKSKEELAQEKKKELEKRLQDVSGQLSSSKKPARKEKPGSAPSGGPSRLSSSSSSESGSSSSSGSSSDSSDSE
T2 sequence (P25440 whole entry, looked up): as the sequence (P25440 whole entry, the tested form may be a part) above
T2 sequence (Q13619 whole entry, looked up): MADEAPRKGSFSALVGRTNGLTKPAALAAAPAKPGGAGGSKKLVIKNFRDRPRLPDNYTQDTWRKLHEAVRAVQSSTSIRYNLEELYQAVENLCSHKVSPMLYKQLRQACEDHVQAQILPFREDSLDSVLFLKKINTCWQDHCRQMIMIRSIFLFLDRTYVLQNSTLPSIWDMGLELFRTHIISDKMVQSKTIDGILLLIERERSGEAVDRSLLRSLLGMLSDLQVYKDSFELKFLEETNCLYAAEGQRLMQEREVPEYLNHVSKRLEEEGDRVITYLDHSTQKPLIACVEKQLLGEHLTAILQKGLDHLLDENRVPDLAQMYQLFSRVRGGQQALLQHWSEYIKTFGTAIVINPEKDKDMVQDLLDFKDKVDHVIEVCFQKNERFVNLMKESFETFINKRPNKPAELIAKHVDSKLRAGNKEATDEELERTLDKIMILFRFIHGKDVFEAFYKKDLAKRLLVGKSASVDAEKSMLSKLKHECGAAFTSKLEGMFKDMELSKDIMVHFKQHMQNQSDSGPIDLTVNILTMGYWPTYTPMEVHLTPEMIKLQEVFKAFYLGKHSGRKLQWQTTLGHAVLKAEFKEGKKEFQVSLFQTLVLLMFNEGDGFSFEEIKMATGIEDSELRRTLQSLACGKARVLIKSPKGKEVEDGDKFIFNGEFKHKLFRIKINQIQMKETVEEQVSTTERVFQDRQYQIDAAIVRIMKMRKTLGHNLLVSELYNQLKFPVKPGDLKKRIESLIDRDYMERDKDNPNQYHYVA
T2 sequence (Q96SW2 whole entry, looked up): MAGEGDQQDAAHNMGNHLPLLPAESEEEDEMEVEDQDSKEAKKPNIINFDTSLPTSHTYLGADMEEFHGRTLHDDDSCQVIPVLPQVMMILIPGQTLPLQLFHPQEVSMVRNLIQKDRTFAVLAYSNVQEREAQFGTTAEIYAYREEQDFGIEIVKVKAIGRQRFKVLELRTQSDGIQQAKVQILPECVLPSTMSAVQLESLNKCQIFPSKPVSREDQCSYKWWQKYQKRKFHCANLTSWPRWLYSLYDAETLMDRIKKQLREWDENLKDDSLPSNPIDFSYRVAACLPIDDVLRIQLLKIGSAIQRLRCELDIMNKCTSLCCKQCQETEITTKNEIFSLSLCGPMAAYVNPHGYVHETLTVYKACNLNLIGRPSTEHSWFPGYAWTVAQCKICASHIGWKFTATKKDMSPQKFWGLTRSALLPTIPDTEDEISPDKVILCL
T6 sequence (Q13619 whole entry, looked up): as the sequence (Q13619 whole entry, looked up) above
T6 sequence (Q15059 whole entry, looked up): as the sequence (Q15059 whole entry, the tested form may be a part) above
T6 sequence (Q96SW2 whole entry, looked up): as the sequence (Q96SW2 whole entry, looked up) above

pIC50 [1]: 8.51 | pKi [1]: 9.05 | Activity [2]: inactive | Activity [4]: inactive | Activity [5]: inactive | pIC50 [6]: 8.15 | pKi [6]: 9.30 | pIC50 [7]: 8.18 | pKi [7]: 9.74 | Activity [11]: inactive | pIC50 [12]: 8.15 | pKi [12]: 9.00 | pIC50 [14]: 8.72 | pKi [14]: 9.68 | Activity [15]: inactive | pIC50 [17]: 8.41 | pKi [17]: 9.57 | Activity [18]: inactive
SMILES: CCn1nc(C2CC2)cc1Nc1nc(C(=O)NC)nc2[nH]c3cc(-c4c(C)noc4C)c(OC)cc3c12
Activity (MOLM-13 [3]): inactive | pIC50 (MOLM-13 [8]): 7.59 | Activity (RS4-11 [9]): Dose-dependent effect | Activity (MOLM-13 [10]): Dose-dependent effect | Activity (RS4-11 [13]): inactive | Activity (Homo sapiens): Active | pIC50 (RS4-11 [16]): 7.62
